Test results as given in ChEMBL document CHEMBL4190404, “Synthesis and characterization of amino acid substituted sunitinib analogues for the treatment of AML” (Bioorg Med Chem Lett, 2018).
pIC50: −log10 of the molar value. In brackets after ≈: the same amount, converted by molar mass.

Experiments:
[1] = system: Receptor-type tyrosine-protein kinase FLT3 (Homo sapiens), P36888 [UNDEFINED MUTATION]; assay: Inhibition of FLT3 ITD mutant (unknown origin) using TAMRA-Src- tide as substrate at 12.5 uM after 1 hr by fluorescence polarization assay relative to control
Sequence of Receptor-type tyrosine-protein kinase FLT3 (Homo sapiens), P36888 [UNDEFINED MUTATION] (P36888 whole entry, looked up, stated change not applied): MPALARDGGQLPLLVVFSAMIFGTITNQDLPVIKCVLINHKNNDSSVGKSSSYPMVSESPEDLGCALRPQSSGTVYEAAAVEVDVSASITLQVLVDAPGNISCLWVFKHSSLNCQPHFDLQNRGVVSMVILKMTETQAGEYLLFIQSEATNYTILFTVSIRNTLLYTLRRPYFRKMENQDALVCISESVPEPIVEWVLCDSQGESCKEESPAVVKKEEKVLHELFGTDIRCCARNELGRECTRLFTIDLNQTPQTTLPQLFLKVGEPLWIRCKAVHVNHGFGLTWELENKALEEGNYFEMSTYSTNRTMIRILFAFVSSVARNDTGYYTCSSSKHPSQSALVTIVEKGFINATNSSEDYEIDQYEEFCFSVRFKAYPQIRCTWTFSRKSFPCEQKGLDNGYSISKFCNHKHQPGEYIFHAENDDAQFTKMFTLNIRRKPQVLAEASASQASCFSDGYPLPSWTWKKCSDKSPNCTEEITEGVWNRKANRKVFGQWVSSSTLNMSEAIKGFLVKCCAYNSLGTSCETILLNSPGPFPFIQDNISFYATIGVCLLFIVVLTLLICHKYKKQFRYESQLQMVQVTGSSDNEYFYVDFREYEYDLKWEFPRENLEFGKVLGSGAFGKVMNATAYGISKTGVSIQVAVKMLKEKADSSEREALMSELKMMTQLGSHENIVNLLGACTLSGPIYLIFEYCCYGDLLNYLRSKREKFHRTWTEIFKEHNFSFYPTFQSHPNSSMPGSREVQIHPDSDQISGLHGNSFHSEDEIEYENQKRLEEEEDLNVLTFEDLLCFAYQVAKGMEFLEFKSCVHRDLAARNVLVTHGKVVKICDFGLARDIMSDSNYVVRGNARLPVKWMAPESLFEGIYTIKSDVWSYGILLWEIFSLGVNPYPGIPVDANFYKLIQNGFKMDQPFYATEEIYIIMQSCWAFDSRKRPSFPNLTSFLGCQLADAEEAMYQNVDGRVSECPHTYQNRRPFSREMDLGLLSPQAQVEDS
In short: (§1)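 FLT3-ITD kinase inhibition by fluorescence polarization IMAP assay; each compound tested at 12.5 and 1.25 μM; percent inhibition, average of two parallel measurements.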

[2] = system: Receptor-type tyrosine-protein kinase FLT3 (Homo sapiens), P36888 [UNDEFINED MUTATION]; assay: Inhibition of FLT3 ITD mutant (unknown origin) using TAMRA-Src- tide as substrate at 1.25 uM after 1 hr by fluorescence polarization assay relative to control; in short: as §1
MV4-11 = assay: Antiproliferative activity against human MV4-11 cells after 72 hrs by Celltiter-Glo luminescent cell viability assay; assay type: functional, cell-based; conditions: MV4-11, 72 h
In short: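 MV4-11 leukaemia cells, 72 h proliferation assay, luminescence read-out; IC50 determined from concentration–response.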

[3] = Aqueous solubility in pH 7.4 phosphate buffer at 120 uM after 24 hrs by HPLC method; assay type: physicochemical
[4] = Aqueous solubility in pH 5.5 phosphate buffer at 120 uM after 24 hrs by HPLC method; assay type: physicochemical; conditions: phosphate buffer, pH 5.5
[5] = Lipophilicity, chromatographic hydrophobicity index of the compound at pH 7.4 by HPLC method; assay type: physicochemical; conditions: buffer
In short: (§2)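 RP-HPLC with buffer/acetonitrile gradient elution; CHI profile at starting pH 10.5, 7.4, 5.5 and 1.2; values given as average of the compound group.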

[6] = Lipophilicity, chromatographic hydrophobicity index of the compound at pH 5.5 by HPLC method; assay type: physicochemical; conditions: buffer; in short: as §2
[7] = Lipophilicity, chromatographic hydrophobicity index of the compound at pH 1.2 by HPLC method; assay type: physicochemical; conditions: buffer; in short: as §2
[8] = buffer, pH 10.5

Row | inhibition [1] [%] | inhibition [2] [%] | pIC50 (MV4-11) | solubility at 24 h, 120 µM [3] [µM] | solubility at 24 h, 120 µM [4] [µM] | CHI [5] | CHI [6] | CHI [7] | CHI [8] | Structure (SMILES)
1 | 49.6 | 8.2 | 4.77 |  |  |  |  |  |  | COC(=O)CC[C@@H](NC(=O)c1ccc2c(c1)/C(=C/c1[nH]c(C)c(C(=O)N[C@@H](Cc3ccccc3)C(=O)OC)c1C)C(=O)N2)C(=O)OC
2 | 96.2 | 47 |  |  |  |  |  |  |  | CCOC(=O)c1c(C)[nH]c(/C=C2\C(=O)Nc3ccc(C(=O)N[C@H](Cc4ccccc4)C(=O)O)cc32)c1C
3 | 76.7 | 30.2 |  | < 1 | < 1 | 84 | 84 | 84 | 84 | CCOC(=O)c1c(C)[nH]c(/C=C2\C(=O)Nc3ccc(C(=O)N[C@@H](CCC(=O)OC)C(=O)OC)cc32)c1C
4 | > 100 | 89.6 | 4.74 |  |  |  |  |  |  | COC(=O)[C@H](Cc1ccccc1)NC(=O)c1ccc2c(c1)/C(=C/c1[nH]c(C)c(C(=O)N[C@H](Cc3ccccc3)C(=O)O)c1C)C(=O)N2
5 | > 100 | 104 |  |  |  |  |  |  |  | Cc1[nH]c(/C=C2\C(=O)Nc3ccc(C(=O)N[C@@H](Cc4ccccc4)C(=O)O)cc32)c(C)c1C(=O)N[C@H](Cc1ccccc1)C(=O)O
6 | > 100 | 97.4 |  | ≥ 120 | 30 (≈ 14.5 µg/mL) | 38 | 45 | 58 | 35 | COC(=O)CC[C@H](NC(=O)c1c(C)[nH]c(/C=C2\C(=O)Nc3ccc(C(=O)O)cc32)c1C)C(=O)OC
7 | 94.8 | 92.3 | > 8.00 | ≥ 120 | ≥ 120 | 57 | 55 | 51 |  | CCN(CC)CCNC(=O)c1c(C)[nH]c(/C=C2\C(=O)Nc3ccc(F)cc32)c1C [SUNITINIB]
8 | 67.7 | 35.4 | 5.48 |  |  |  |  |  |  | COC(=O)[C@H](Cc1ccccc1)NC(=O)c1ccc2c(c1)/C(=C/c1[nH]c(C)c(C(=O)N[C@H](Cc3ccccc3)C(=O)OC)c1C)C(=O)N2
9 | 70.3 | 29 | 5.60 |  |  |  |  |  |  | COC(=O)[C@H](Cc1ccccc1)NC(=O)c1c(C)[nH]c(/C=C2\C(=O)Nc3ccc(C(=O)N[C@H](Cc4ccccc4)C(=O)OC)cc32)c1C
10 | > 100 | 87.1 |  |  |  |  |  |  |  | Cc1[nH]c(/C=C2\C(=O)Nc3ccc(C(=O)N[C@H](Cc4ccccc4)C(=O)O)cc32)c(C)c1C(=O)O
11 | > 100 | 93.5 |  |  |  |  |  |  |  | COC(=O)CC[C@@H](NC(=O)c1c(C)[nH]c(/C=C2\C(=O)Nc3ccc(C(=O)O)cc32)c1C)C(=O)OC
12 | > 100 | 98.7 |  | ≥ 120 | 110 (≈ 68.3 µg/mL) | 39 | 40 | 70 | 36 | Cc1[nH]c(/C=C2\C(=O)Nc3ccc(C(=O)N[C@@H](Cc4ccccc4)C(=O)O)cc32)c(C)c1C(=O)N[C@@H](Cc1ccccc1)C(=O)O
13 | 63.8 | 37.9 | 5.80 |  |  |  |  |  |  | COC(=O)CC[C@@H](NC(=O)c1c(C)[nH]c(/C=C2\C(=O)Nc3ccc(C(=O)N[C@H](Cc4ccccc4)C(=O)OC)cc32)c1C)C(=O)OC
14 | 80.6 | 47 | 6.52 |  |  |  |  |  |  | COC(=O)c1ccc2c(c1)/C(=C/c1[nH]c(C)c(C(=O)N[C@H](Cc3ccccc3)C(=O)OC)c1C)C(=O)N2
15 | > 100 | 90.9 |  |  |  |  |  |  |  | COC(=O)CC[C@@H](NC(=O)c1c(C)[nH]c(/C=C2\C(=O)Nc3ccc(C(=O)N[C@@H](Cc4ccccc4)C(=O)O)cc32)c1C)C(=O)OC
16 | 28.8 | 58.7 |  | 100 (≈ 48.3 µg/mL) | < 5 | 42 | 54 | 59 | 34 | COC(=O)CC[C@H](NC(=O)c1ccc2c(c1)/C(=C/c1[nH]c(C)c(C(=O)O)c1C)C(=O)N2)C(=O)OC
17 | > 100 | 67.7 |  |  |  |  |  |  |  | COC(=O)CC[C@@H](NC(=O)c1ccc2c(c1)/C(=C/c1[nH]c(C)c(C(=O)N[C@@H](Cc3ccccc3)C(=O)O)c1C)C(=O)N2)C(=O)OC
18 | > 100 | 76.8 |  |  |  |  |  |  |  | Cc1[nH]c(/C=C2\C(=O)Nc3ccc(C(=O)N[C@H](Cc4ccccc4)C(=O)O)cc32)c(C)c1C(=O)N[C@H](Cc1ccccc1)C(=O)O
19 | > 100 | 87 |  |  |  |  |  |  |  | Cc1[nH]c(/C=C2\C(=O)Nc3ccc(C(=O)O)cc32)c(C)c1C(=O)N[C@H](Cc1ccccc1)C(=O)O
20 | > 100 | 91 | 5.41 |  |  |  |  |  |  | COC(=O)c1ccc2c(c1)/C(=C/c1[nH]c(C)c(C(=O)N[C@H](Cc3ccccc3)C(=O)O)c1C)C(=O)N2
21 | > 100 | 97.4 |  | ≥ 120 | < 5 | 32 | 41 | 63 | 24 | Cc1[nH]c(/C=C2\C(=O)Nc3ccc(C(=O)N[C@@H](Cc4ccccc4)C(=O)O)cc32)c(C)c1C(=O)O

Row | inhibition [1] [%] | inhibition [2] [%] | pIC50 (MV4-11) | solubility at 24 h, 120 µM [3] [µM] | solubility at 24 h, 120 µM [4] [µM] | CHI [5] | CHI [6] | CHI [7] | CHI [8] | Structure (SMILES)
22 | > 100 | 73 |  |  |  |  |  |  |  | COC(=O)CC[C@@H](NC(=O)c1ccc2c(c1)/C(=C/c1[nH]c(C)c(C(=O)N[C@H](Cc3ccccc3)C(=O)O)c1C)C(=O)N2)C(=O)OC
23 | 92.2 | 61.3 | 5.89 |  |  |  |  |  |  | CCOC(=O)c1c(C)[nH]c(/C=C2\C(=O)Nc3ccc(C(=O)N[C@H](Cc4ccccc4)C(=O)OC)cc32)c1C
24 | > 100 | 100 |  | ≥ 120 | 110 (≈ 52.1 µg/mL) | 29 | 35 | 61 | 24 | Cc1[nH]c(/C=C2\C(=O)Nc3ccc(C(=O)O)cc32)c(C)c1C(=O)N[C@@H](Cc1ccccc1)C(=O)O
25 | 32.8 | 12.1 | 4.99 |  |  |  |  |  |  | COC(=O)CC[C@@H](NC(=O)c1ccc2c(c1)/C(=C/c1[nH]c(C)c(C(=O)N[C@H](Cc3ccccc3)C(=O)OC)c1C)C(=O)N2)C(=O)OC
26 | > 100 | 97.4 |  |  |  |  |  |  |  | COC(=O)[C@@H](Cc1ccccc1)NC(=O)c1c(C)[nH]c(/C=C2\C(=O)Nc3ccc(C(=O)O)cc32)c1C
27 | 88.4 | 35.3 | 5.49 |  |  |  |  |  |  | COC(=O)CC[C@H](NC(=O)c1c(C)[nH]c(/C=C2\C(=O)Nc3ccc(C(=O)N[C@H](Cc4ccccc4)C(=O)OC)cc32)c1C)C(=O)OC
28 | 70.3 | 80.4 |  |  |  |  |  |  |  | COC(=O)CC[C@H](NC(=O)c1c(C)[nH]c(/C=C2\C(=O)Nc3ccc(C(=O)N[C@H](CCC(=O)OC)C(=O)OC)cc32)c1C)C(=O)OC
29 | > 100 | 70.3 |  |  |  |  |  |  |  | COC(=O)CC[C@H](NC(=O)c1ccc2c(c1)/C(=C/c1[nH]c(C)c(C(=O)N[C@H](Cc3ccccc3)C(=O)O)c1C)C(=O)N2)C(=O)OC
30 | > 100 | 66.4 |  |  |  |  |  |  |  | COC(=O)[C@@H](Cc1ccccc1)NC(=O)c1c(C)[nH]c(/C=C2\C(=O)Nc3ccc(C(=O)N[C@H](Cc4ccccc4)C(=O)O)cc32)c1C
31 | 27.5 | 76.7 | 6.22 |  |  |  |  |  |  | COC(=O)[C@@H](Cc1ccccc1)NC(=O)c1ccc2c(c1)/C(=C/c1[nH]c(C)c(C(=O)O)c1C)C(=O)N2
32 | 94.8 | 53.5 | 4.60 |  |  |  |  |  |  | COC(=O)CC[C@@H](NC(=O)c1c(C)[nH]c(/C=C2\C(=O)Nc3ccc(C(=O)N[C@@H](Cc4ccccc4)C(=O)OC)cc32)c1C)C(=O)OC
33 | 78 | 31.5 | < 4.52 |  |  |  |  |  |  | COC(=O)CC[C@H](NC(=O)c1ccc2c(c1)/C(=C/c1[nH]c(C)c(C(=O)N[C@H](Cc3ccccc3)C(=O)OC)c1C)C(=O)N2)C(=O)OC
34 | 81.9 | 43.2 |  |  |  |  |  |  |  | COC(=O)CC[C@H](NC(=O)c1ccc2c(c1)/C(=C/c1[nH]c(C)c(C(=O)N[C@H](CCC(=O)OC)C(=O)OC)c1C)C(=O)N2)C(=O)OC
35 | 93.5 | 88.3 | 5.89 |  |  |  |  |  |  | COC(=O)CC[C@@H](NC(=O)c1c(C)[nH]c(/C=C2\C(=O)Nc3ccc(C(=O)OC)cc32)c1C)C(=O)OC
36 | > 100 | 39.2 |  |  |  |  |  |  |  | COC(=O)CC[C@@H](NC(=O)c1c(C)[nH]c(/C=C2\C(=O)Nc3ccc(C(=O)N[C@H](Cc4ccccc4)C(=O)O)cc32)c1C)C(=O)OC
37 | 85.8 | 35.4 | 5.54 |  |  |  |  |  |  | COC(=O)[C@@H](Cc1ccccc1)NC(=O)c1ccc2c(c1)/C(=C/c1[nH]c(C)c(C(=O)N[C@H](Cc3ccccc3)C(=O)OC)c1C)C(=O)N2
38 | > 100 | 93.5 |  |  |  |  |  |  |  | COC(=O)[C@@H](Cc1ccccc1)NC(=O)c1c(C)[nH]c(/C=C2\C(=O)Nc3ccc(C(=O)N[C@@H](Cc4ccccc4)C(=O)O)cc32)c1C
39 | 79.3 | 3.1 |  |  |  |  |  |  |  | CCOC(=O)c1c(C)[nH]c(/C=C2\C(=O)Nc3ccc(C(=O)N[C@H](CCC(=O)OC)C(=O)OC)cc32)c1C
40 | 94.8 | 18.6 |  |  |  |  |  |  |  | COC(=O)[C@H](Cc1ccccc1)NC(=O)c1c(C)[nH]c(/C=C2\C(=O)Nc3ccc(C(=O)N[C@H](Cc4ccccc4)C(=O)O)cc32)c1C
41 | > 100 | 28.9 | 4.71 |  |  |  |  |  |  | COC(=O)[C@@H](Cc1ccccc1)NC(=O)c1ccc2c(c1)/C(=C/c1[nH]c(C)c(C(=O)N[C@H](Cc3ccccc3)C(=O)O)c1C)C(=O)N2
